Consider four compounds from ChEMBL document CHEMBL3045743, “Synthesis and herbicidal activity of isoindoline-1,3-dione substituted benzoxazinone derivatives containing a carboxylic ester group” (J Agric Food Chem, 2009).

One data set deals with Gossypium. The data set can be described thus: (§1) Phytotoxicity against Gossypium (cotton) assessed as growth inhibition at 300 g.a.i/ha pre-emergent application measured after 15 days by greenhouse crop selectivity assay. The data set is classed as organism-based. To be noted: in vivo, other, 360 h. Summed up:
(§2)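 Pre-emergence greenhouse crop selectivity test on pot-grown plants in clay soil (pH 6.5, 1.7% organic matter, 37.5% clay, CEC 12.9 cmol/kg). Stock solutions were diluted with water and applied at 300, 150, 75 or 37.5 g a.i./ha, in triplicate. After 15 days, phytotoxicity was scored visually against untreated controls as % crop growth inhibition, averaged over the triplicates.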

The nature of data set [1]: as §1. It is filed as organism-based. The note with it: in vivo, 300 g.a.i/ha, read-out: GI. Summed up:
as §2

A short description of data set [2]: Phytotoxicity against Triticum aestivum (wheat) assessed as growth inhibition at 37.5 g.a.i/ha pre-emergent application measured after 15 days by greenhouse crop selectivity assay. The data set is classed as organism-based. The note with it: in vivo, 37.5 g.a.i/ha, read-out: GI. Summed up:
as §2

Data set [3] is described as follows: Phytotoxicity against Glycine max (soybean) assessed as growth inhibition at 300 g.a.i/ha pre-emergent application measured after 15 days by greenhouse crop selectivity assay. The data set is classed as organism-based. To be noted: in vivo, 300 g.a.i/ha, read-out: GI. The method, boiled down: as §2
A short description of data set [4]: Phytotoxicity against Glycine max (soybean) assessed as growth inhibition at 150 g.a.i/ha pre-emergent application measured after 15 days by greenhouse crop selectivity assay. To be noted: in vivo, 150 g.a.i/ha, read-out: GI. The data set is classed as organism-based. Summed up: as §2
A short description of data set [5]: Phytotoxicity against Glycine max (soybean) assessed as growth inhibition at 75 g.a.i/ha pre-emergent application measured after 15 days by greenhouse crop selectivity assay. The note with it: in vivo, 75 g.a.i/ha, read-out: GI. The data set is classed as organism-based. Summed up: as §2
The test system of data set [6] is Oryza sativa. The data set can be described thus: Phytotoxicity against Oryza sativa (rice) assessed as growth inhibition at 75 g.a.i/ha pre-emergent application measured after 15 days by greenhouse crop selectivity assay. It is filed as organism-based, L. To be noted: in vivo, other, 360 h. Summed up: as §2
For data set [7], the system named is Oryza sativa. Briefly: Phytotoxicity against Oryza sativa (rice) assessed as growth inhibition at 37.5 g.a.i/ha pre-emergent application measured after 15 days by greenhouse crop selectivity assay. The note with it: in vivo, other, 360 h. The data set is classed as organism-based, L. The method, boiled down:
as §2

The next data set deals with Triticum aestivum. Briefly: Phytotoxicity against Triticum aestivum (wheat) assessed as growth inhibition at 150 g.a.i/ha pre-emergent application measured after 15 days by greenhouse crop selectivity assay. It is filed as organism-based. The note with it: in vivo, other, 360 h. The method, boiled down:
as §2

The structures appear in SMILES notation. Where only a bound is given, the exact number is not on record here.

Consider `CCOC(=O)C(C)N1C(=O)C(C)Oc2cc(F)c(N3C(=O)C4=C(CCCC4)C3=O)cc21` (stereo unspecified), for which the “growth inhibition (GI)” value with Gossypium is reported as “Not Active”.

On to `C#CCN1C(=O)COc2cc(F)c(N3C(=O)C4=C(CCCC4)C3=O)cc21` [FLUMIOXAZIN], for which the inhibition at 360 h in [1], in [2], in data set [3], in data set [4] and in [5] was over 10% throughout.

For `CCOC(=O)C(CC)N1C(=O)C(C)Oc2cc(F)c(N3C(=O)C4=C(CCCC4)C3=O)cc21` (stereo unspecified), the “growth inhibition (GI)” value with Oryza sativa [6], in the data set with Oryza sativa [7], with Triticum aestivum and in the data set on Gossypium was “Not Active” each time.

In the case of `COC(=O)C(C)N1C(=O)C(C)Oc2cc(F)c(N3C(=O)C4=C(CCCC4)C3=O)cc21` (stereo unspecified), the inhibition at 360 h in data set [1] is over 10%.
